ChEMBL document CHEMBL1138784, “Rational design, synthesis, and biological evaluation of bis(pyrimido[5,6,1-de]acridines) and bis(pyrazolo[3,4,5-kl]acridine-5-carboxamides) as new anticancer agents” (J Med Chem, 2004)

Legend:
[1] = test system: LoVo; test: Ratio of IC50 against sensitive LoVo cell line and that of doxorubicin resistance LoVo cell line was determined after 1 hr exposure; type: functional, Homo sapiens
[2] = test system: LoVo; test: Cytotoxicity against doxorubicin resistant LoVo cell line was determined against 144 hrs; type: functional, cell-based; settings: Homo sapiens
Procedure, shortened: (§1)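 MTT assay on doxorubicin-sensitive LoVo and resistant LoVo/Dx cells, 24 h preincubation, then 1 h or 144 h drug exposure at 37 °C, 5% CO2. IC50 in nM. Resistance index is IC50 on LoVo/Dx divided by IC50 on LoVo.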

[3] = test system: LoVo; test: Cytotoxicity against human LoVo cancer cell line was determined after 1 hr; type: functional, cell-based; procedure, shortened: as §1
[4] = test system: LoVo; test: Cytotoxicity against doxorubicin resistant LoVo cell line was determined against 1 hour; type: functional, cell-based; settings: Homo sapiens; procedure, shortened: as §1
[5] = Cytotoxicity is determined as the concentration required to inhibit the growth of human colon adenocarcinoma (HT-29) cell line
[6] = test system: PC-3; test: Cytotoxicity against human PC3 cancer cell line was determined after 1 hr; type: functional, cell-based; settings: PC-3, 1 h
Procedure, shortened: (§2)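 MTT colorimetric assay. Cells seeded by growth characteristics and preincubated 24 h, then exposed to drug for 1 h or 144 h at 37 °C, 5% CO2. H460M, MKN45 and PC-3 were grown in RPMI 1640 with 10% FCS. HCT116 was grown in D-MEM with 10% FBS and 2 mM glutamine.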

[7] = test system: Nucleic Acid; test: Binding site preference is determined as the ratio of Poly (dA-dT)2 to Poly (dG-dC)2; type: nucleic-acid assay
Procedure, shortened: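 Ethidium displacement fluorometry at pH 7.0 (10 mM Na2HPO4, 10 mM NaH2PO4, 1 mM EDTA) with 1.26 μM ethidium bromide and 1 μM [poly(dA-dT)]2 or [poly(dG-dC)]2, 20 °C. Ex 546 nm, em 595 nm, drug added serially from a DMSO stock. Preference taken from the [AT]/[GC] ratio of C50 values, counted significant only below 0.7 or above 1.3.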

[8] = test system: SNB-19; test: Percent growth of CNS SNB-19 cell line was determined at 10e-5 M concentration after 48 hr of exposing; type: functional, Homo sapiens
Procedure, shortened: (§3)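 NCI sulforhodamine B screen. Cells seeded by growth rate, 24 h drug-free, then 48 h exposure to 10^-8, 10^-6 or 10^-5 M. Protein-stain optical density expressed as percent growth relative to untreated control (100%); negative values indicate cell kill.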

[9] = test system: DU-145; test: Percent growth of prostate DU-145 cell line was determined at 10e-6 M concentration after 48 hr of exposing; type: functional, Homo sapiens
[10] = test system: DU-145; test: Percent growth of prostate DU-145 cell line was determined at 10e-8 M concentration after 48 h of exposing; type: functional, Homo sapiens
[11] = Percent growth of melanoma LOX IMV1 cell line was determined at 10e-5 M concentration after 48 hr of exposing; type: functional, Homo sapiens; procedure, shortened: as §3
[12] = Percent growth of melanoma LOX IMV1 cell line was determined at 10e-6 M concentration after 48 hr of exposing; type: functional, Homo sapiens; procedure, shortened: as §3
[13] = Percent growth of melanoma LOX IMV1 cell line was determined at 10e-8 M concentration after 48 hr of exposing; type: functional, Homo sapiens; procedure, shortened: as §3
[14] = test system: MKN-45; test: Cytotoxicity against human MKN45 cancer cell line was determined after 1 hr; type: functional, cell-based; settings: MKN-45, 1 h; procedure, shortened: as §2
[15] = test system: HCT-116; test: Cytotoxicity against human HCT116 cancer cell line was determined after 1 hr; type: functional, cell-based; settings: HCT-116, 1 h; procedure, shortened: as §2
[16] = test system: SNB-19; test: Percent growth of CNS SNB-19 cell line was determined at 10e-6 M concentration after 48 hr of exposing; type: functional, Homo sapiens; procedure, shortened: as §3
[17] = test system: SNB-19; test: Percent growth of CNS SNB-19 cell line was determined at 10e-8 M concentration after 48 hr of exposing; type: functional, Homo sapiens; procedure, shortened: as §3
[18] = test system: 786-0; test: Percent growth of renal 786-O cell line was determined at 10e-5 M concentration after 48 hr of exposing; type: functional, Homo sapiens; procedure, shortened: as §3
[19] = test system: 786-0; test: Percent growth of renal 786-O cell line was determined at 10e-6 M concentration after 48 h of exposing; type: functional, Homo sapiens; procedure, shortened: as §3
[20] = test system: 786-0; test: Percent growth of renal 786-O cell line was determined at 10e-8 M concentration after 48 h of exposing; type: functional, Homo sapiens; procedure, shortened: as §3
[21] = test system: MCF7; test: Percent growth of breast MCF-7 cell line was determined at 10e-6 M concentration after 48 h of exposing; type: functional, Homo sapiens
[22] = test system: MCF7; test: Percent growth of breast MCF-7 cell line was determined at 10e-8 M concentration after 48 hr of exposing; type: functional, Homo sapiens
[23] = test system: SW-620; test: Percent growth of colon SW-620 cell line was determined at 10e-5 M concentration after 48 hr of exposing; type: functional, Homo sapiens; procedure, shortened: as §3
[24] = test system: SW-620; test: Percent growth of colon SW-620 cell line was determined at 10e-6 M concentration after 48 hr of exposing; type: functional, Homo sapiens; procedure, shortened: as §3
[25] = test system: SW-620; test: Percent growth of colon SW-620 cell line was determined at 10e-8 M concentration after 48 hr of exposing; type: functional, Homo sapiens; procedure, shortened: as §3
[26] = test system: NCI-H460; test: Percent growth of lung NCI-H460 cell line was determined at 10e-5 M concentration after 48 hr of exposing; type: functional, Homo sapiens; procedure, shortened: as §3
[27] = test system: NCI-H460; test: Percent growth of lung NCI-H460 cell line was determined at 10e-6 M concentration after 48 hr of exposing; type: functional, Homo sapiens; procedure, shortened: as §3
[28] = test system: NCI-H460; test: Percent growth of lung NCI-H460 cell line was determined at 10e-8 M concentration after 48 hr of exposing; type: functional, Homo sapiens; procedure, shortened: as §3
[29] = test system: MOLT-4; test: Percent growth of leukemia MOLT-4 cell line was determined at 10e-5 M concentration after 48 hr of exposing; type: functional, Homo sapiens; procedure, shortened: as §3
[30] = test system: MOLT-4; test: Percent growth of leukemia MOLT-4 cell line was determined at 10e-6 M concentration after 48 h of exposing; type: functional, Homo sapiens; procedure, shortened: as §3
[31] = test system: MOLT-4; test: Percent growth of leukemia MOLT-4 cell line was determined at 10e-8 M concentration after 48 hr of exposing; type: functional, Homo sapiens; procedure, shortened: as §3
[32] = test system: OVCAR-4; test: Percent growth of ovarian OVCAR-4 cell line was determined at 10e-5 M concentration after 48 hr of exposing; type: functional, Homo sapiens; procedure, shortened: as §3
[33] = test system: OVCAR-4; test: Percent growth of ovarian OVCAR-4 cell line was determined at 10e-6 M concentration after 48 hr of exposing; type: functional, Homo sapiens; procedure, shortened: as §3
[34] = test system: OVCAR-4; test: Percent growth of ovarian OVCAR-4 cell line was determined at 10e-8 M concentration after 48 hr of exposing; type: functional, Homo sapiens; procedure, shortened: as §3
[35] = test system: DU-145; test: Percent growth of prostate DU-145 cell line was determined at 10e-5 M concentration after 48 hr of exposing; type: functional, Homo sapiens
[36] = Cytotoxicity against human PC3 cancer cell line was determined after 144 hr; type: cell-based; settings: Cancer cell lines; procedure, shortened: as §2
[37] = Cytotoxicity against human LoVo cancer cell line was determined after 144 hr; type: cell-based; procedure, shortened: as §1
[38] = Cytotoxicity against human HCT116 cancer cell line was determined after 144 hr; type: cell-based; settings: HCT-116, 144 h; procedure, shortened: as §2
[39] = test system: MCF7; test: Percent growth of breast MCF-7 cell line was determined at 10e-5 M concentration after 48 hr of exposing; type: functional, Homo sapiens

## COc1cccc2c1C(=O)c1c(O)c3c(c(O)c1C2=O)C[C@@](O)(C(=O)CO)C[C@@H]3O[C@H]1C[C@H](N)[C@H](O)[C@H](C)O1 [DOXORUBICIN]
[1]
  Resistance index: 11
[2]
  IC50: 2300 nM
[3]
  IC50: 810 nM
[4]
  IC50: 9100 nM

## CN(C)CCn1c(=O)c2ccc(NCCCN(C)CCCNc3ccc4c(=O)n(CCN(C)C)c(=O)n5c6ccccc6c(=O)c3c45)c3c(=O)c4ccccc4n(c1=O)c23
[1]
  Resistance index: 2.1
[5]
  IC50: < 0.1 nM
[6]
  IC50: 4.1 nM
[2]
  IC50: 3.1 nM
[3]
  IC50: 5.2 nM
[7]
  Binding site preference: 25
[8]
  Growth: -53%
[9]
  Growth: -13%
[10]
  Growth: 37%
[11]
  Growth: -82%
[12]
  Growth: -43%
[13]
  Growth: 25%
[4]
  IC50: 11 nM
[14]
  IC50: 0.01 nM
[15]
  IC50: 0.72 nM
[16]
  Growth: 7%
[17]
  Growth: 32%
[18]
  Growth: -100%
[19]
  Growth: 4%
[20]
  Growth: 34%
[21]
  Growth: 0%
[22]
  Growth: 31%
[23]
  Growth: -89%
[24]
  Growth: -25%
[25]
  Growth: 26%
[26]
  Growth: -95%
[27]
  Growth: -22%
[28]
  Growth: 13%
[29]
  Growth: -71%
[30]
  Growth: -26%
[31]
  Growth: 9%
[32]
  Growth: -77%
[33]
  Growth: -53%
[34]
  Growth: 15%
[35]
  Growth: -98%
[36]
  IC50: 1.6 nM
[37]
  IC50: 0.31 nM
[38]
  IC50: 0.1 nM
[39]
  Growth: -96%
